Test results taken from ChEMBL document CHEMBL4038340, “Development of Novel Peptide-Based Michael Acceptors Targeting Rhodesain and Falcipain-2 for the Treatment of Neglected Tropical Diseases (NTDs)” (J Med Chem, 2017).

Key:
[1] = test system: Trypanosoma brucei brucei; assay: Antiparasitic activity against bloodstream form of Trypanosoma brucei brucei 449 after 24 hrs by ATPlite assay; type: functional; conditions: Trypanosoma brucei, 449, 24 h
[2] = test system: Trypanosoma brucei brucei; assay: Antiparasitic activity against bloodstream form of Trypanosoma brucei brucei 449 after 48 hrs by ATPlite assay; type: functional; conditions: Trypanosoma brucei, 449, 48 h
Procathepsin L [3] = molecular target: T1, Procathepsin L (Homo sapiens, UniProt P07711); assay: Inhibition of human cathepsin L assessed as first order rate constant using Cbz-Phe-Arg-AMC as substrate after 10 mins by fluorescence assay
Target sequence in this assay (P07711 114-333 limits assumed): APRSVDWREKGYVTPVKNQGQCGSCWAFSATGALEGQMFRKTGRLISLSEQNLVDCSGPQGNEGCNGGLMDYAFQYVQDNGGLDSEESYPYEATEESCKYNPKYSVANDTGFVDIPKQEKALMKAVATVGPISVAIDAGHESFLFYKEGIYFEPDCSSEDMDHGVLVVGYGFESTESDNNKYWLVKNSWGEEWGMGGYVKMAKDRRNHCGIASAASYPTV

Falcipain 2 = molecular target: T2, Falcipain 2 (Plasmodium falciparum, UniProt Q9N6S8); assay: Inhibition of recombinant Plasmodium falciparum falcipain-2 expressed in Escherichia coli M15(pREP4) using Cbz-Phe-Arg-AMC as substrate by fluorescence assay
T2 sequence (Q9N6S8 whole entry): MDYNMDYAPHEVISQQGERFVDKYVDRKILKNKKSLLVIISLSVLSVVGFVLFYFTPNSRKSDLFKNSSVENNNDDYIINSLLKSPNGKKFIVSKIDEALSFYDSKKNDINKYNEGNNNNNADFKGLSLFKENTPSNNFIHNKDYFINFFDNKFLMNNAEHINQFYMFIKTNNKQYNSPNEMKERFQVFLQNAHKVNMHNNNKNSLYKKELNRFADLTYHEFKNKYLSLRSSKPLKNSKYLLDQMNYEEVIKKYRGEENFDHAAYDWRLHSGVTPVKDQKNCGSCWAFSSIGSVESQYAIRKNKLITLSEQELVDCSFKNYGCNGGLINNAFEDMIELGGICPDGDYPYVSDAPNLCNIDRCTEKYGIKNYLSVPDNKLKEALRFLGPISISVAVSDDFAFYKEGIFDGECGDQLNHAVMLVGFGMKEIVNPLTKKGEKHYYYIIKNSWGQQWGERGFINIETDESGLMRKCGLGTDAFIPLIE

[4] = molecular target: Rhodesain (Trypanosoma brucei rhodesiense) (UniProt Q95PM0); assay: Inhibition of recombinant Trypanosoma brucei rhodesiense rhodesain expressed in Pichia pastoris assessed as second order rate constant using Cbz-Phe-Arg-AMC as substrate after 30 mins by fluorescence assay
Rhodesain (Trypanosoma brucei rhodesiense), sequence (Q95PM0 1-450): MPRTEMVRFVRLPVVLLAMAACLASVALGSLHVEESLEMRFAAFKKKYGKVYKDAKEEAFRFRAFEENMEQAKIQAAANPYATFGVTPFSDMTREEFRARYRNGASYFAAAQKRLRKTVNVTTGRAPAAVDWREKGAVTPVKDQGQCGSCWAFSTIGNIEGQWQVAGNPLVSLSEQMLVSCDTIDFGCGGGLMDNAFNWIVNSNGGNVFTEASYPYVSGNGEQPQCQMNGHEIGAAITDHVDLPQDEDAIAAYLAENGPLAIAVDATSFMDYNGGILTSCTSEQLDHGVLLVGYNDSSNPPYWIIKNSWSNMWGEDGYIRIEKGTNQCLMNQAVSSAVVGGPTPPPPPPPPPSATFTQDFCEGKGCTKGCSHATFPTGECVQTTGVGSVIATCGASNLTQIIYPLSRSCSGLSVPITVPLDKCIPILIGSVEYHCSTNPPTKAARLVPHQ
Procedure, shortened: (§1)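 Recombinant rhodesain with fluorogenic substrate Cbz-Phe-Arg-AMC. Preliminary screen at a fixed inhibitor concentration of 50 µM. Equal volume of DMSO served as negative control and E-64 as irreversible positive control. Active compounds went on to continuous assays at seven concentrations, from minimally to fully inhibitory, giving kinac (min-1), Ki (nM) and k2nd = kinac/Ki (M-1 min-1).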

[5] = molecular target: Rhodesain (Trypanosoma brucei rhodesiense) (UniProt Q95PM0); assay: Inhibition of recombinant Trypanosoma brucei rhodesiense rhodesain expressed in Pichia pastoris assessed as first order rate constant using Cbz-Phe-Arg-AMC as substrate after 30 mins by fluorescence assay; procedure, shortened: as §1
Rhodesain = Rhodesain (Trypanosoma brucei rhodesiense, UniProt Q95PM0); assay: Inhibition of recombinant Trypanosoma brucei rhodesiense rhodesain expressed in Pichia pastoris using Cbz-Phe-Arg-AMC as substrate after 30 min by fluorescence assay
Rhodesain, sequence (Q95PM0 whole entry): as the sequence (Q95PM0 1-450) above
Procedure, shortened: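 Recombinant rhodesain with fluorogenic Cbz-Phe-Arg-AMC substrate. Compounds were first screened at a fixed 50 µM, with DMSO as negative control and an irreversible clan CA cysteine-protease inhibitor as positive control. Continuous assays at seven inhibitor concentrations, from minimally to fully inhibitory, gave kinac (min-1) and Ki, with k2nd = kinac/Ki (M-1 min-1).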

Procathepsin L [6] = molecular target: T1, Procathepsin L; assay: Inhibition of human cathepsin L assessed as second order rate constant using Cbz-Phe-Arg-AMC as substrate after 10 mins by fluorescence assay
Target sequence in this assay (P07711 114-333 limits assumed): as the sequence (P07711 114-333 limits assumed) above

Procathepsin L [7] = molecular target: T1, Procathepsin L; assay: Inhibition of human cathepsin L using Cbz-Phe-Arg-AMC as substrate after 10 mins by fluorescence assay
Target sequence in this assay (P07711 whole entry): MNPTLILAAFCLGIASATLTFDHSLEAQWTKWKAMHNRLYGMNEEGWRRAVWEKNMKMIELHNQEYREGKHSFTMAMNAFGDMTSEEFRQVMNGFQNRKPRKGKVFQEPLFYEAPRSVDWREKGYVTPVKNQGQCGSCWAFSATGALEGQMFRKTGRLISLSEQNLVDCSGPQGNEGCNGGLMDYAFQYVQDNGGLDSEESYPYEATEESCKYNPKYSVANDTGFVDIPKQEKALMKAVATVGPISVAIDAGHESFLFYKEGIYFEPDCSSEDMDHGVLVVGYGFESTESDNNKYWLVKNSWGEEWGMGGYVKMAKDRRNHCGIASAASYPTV

Plasmodium falciparum = assay: Antiparasitic activity against Plasmodium falciparum W2 after 48 hrs by YOYO-1 probe-based flow cytometry; type: functional; conditions: W2, 48 h
[8] = Cytotoxicity against human HeLa cells assessed as decrease in cell viability after 48 hrs by MTT assay; type: cell-based
[9] = Selectivity index, ratio of CC50 for human HeLa cells to EC50 for Trypanosoma brucei brucei 449 for 48 hrs; type: toxicity, cell-based; conditions: read-out: Ratio CC50/EC50

Row | SMILES | EC50 [1] [nM] | EC50 [2] [nM] | Kinact (Procathepsin L [3]) [min⁻¹] | IC50 (Falcipain 2) [nM] | K [4] [×10³ /M/min] | Kinact [5] [min⁻¹] | Ki (Rhodesain) [nM] | K (Procathepsin L [6]) [×10³ /M/min] | Ki (Procathepsin L [7]) [nM] | EC50 (Plasmodium falciparum) [nM] | CC50 at 48 h [8] [nM] | selectivity ratio at 48 h [9]
1 | N=C(NCCCCCCNC(=N)NC(=N)Nc1ccc(Cl)cc1)NC(=N)Nc1ccc(Cl)cc1 [CHLORHEXIDINE] | 670 | 530 |  |  |  |  |  |  |  |  |  | 
2 | O=C(N[C@@H](Cc1ccccc1)C(=O)N[C@H](/C=C/S(=O)(=O)c1ccccc1)CCc1ccccc1)OCc1ccc([N+](=O)[O-])cc1 | 5480 | 4070 | 0.003 | > 50000 | 334 | 0.0024 | 7.2 | 65 | 45 | > 10000 |  | 
3 | CC(C)C[C@H](NC(=O)OCc1ccccc1)C(=O)N[C@H](/C=C/S(=O)(=O)c1ccccc1)CCc1ccccc1 | 2500 | 2620 | 0.0009 | 780 | 342 | 0.0028 | 9.1 | 1570 | 0.61 | 1530 | 12200 | 4.6
4 | COC(=O)/C=C/[C@H](CCc1ccccc1)NC(=O)[C@H](Cc1ccccc1)NC(=O)OCc1ccc([N+](=O)[O-])cc1 | 97200 |  | 0.0016 | > 50000 | 347 | 0.0012 | 3.6 | 64 | 25 | > 10000 |  | 
5 | N#C/C=C/[C@H](CCc1ccccc1)NC(=O)[C@H](Cc1ccccc1)NC(=O)OCc1ccc([N+](=O)[O-])cc1 |  |  |  | > 50000 | 0.26 | 0.0004 | 1740 |  |  | > 10000 |  | 
6 | CC(C)C[C@H](NC(=O)OCc1ccccc1)C(=O)N[C@H](/C=C/C#N)CCc1ccccc1 |  |  | 0.0012 | > 50000 | 19 | 0.001 | 53 | 3.8 | 330 | > 10000 |  | 
7 | COC(=O)/C=C/[C@H](CCc1ccccc1)NC(=O)[C@H](Cc1ccccc1)NC(=O)OCc1ccccc1 | 12900 | 8280 | 0.004 | > 50000 | 919 | 0.0018 | 2 | 153 | 27 | > 10000 |  | 
8 | CC(=O)/C=C/[C@H](CCc1ccccc1)NC(=O)[C@H](CC(C)C)NC(=O)OCc1ccc([N+](=O)[O-])cc1 | 3230 | 2480 | 0.0026 | 110 | 2970 | 0.0027 | 0.9 | 739 | 3.5 | 2740 | 8200 | 3.3
9 | CC(C)C[C@H](NC(=O)[C@H]1O[C@@H]1C(=O)O)C(=O)NCCCCN=C(N)N [E-64] |  |  | 0.0032 | 250 | 261 | 0.009 | 35 | 110 | 30 |  |  | 
10 | CC(=O)/C=C/[C@H](CCc1ccccc1)NC(=O)[C@H](CC(C)C)NC(=O)OCc1ccccc1 | 3850 | 3200 | 0.0013 | 250 | 3800 | 0.0016 | 0.5 | 13 | 110 | 3160 | 9580 | 3
11 | N#C/C=C/[C@H](CCc1ccccc1)NC(=O)[C@H](Cc1ccccc1)NC(=O)OCc1ccccc1 |  |  | 0.0022 | > 50000 | 12 | 0.0005 | 46 | 9.3 | 240 | > 10000 |  | 
12 | COC(=O)/C=C/[C@H](CCc1ccccc1)NC(=O)[C@H](CC(C)C)NC(=O)OCc1ccccc1 | 6080 | 5020 | 0.0032 | 9530 | 509 | 0.0038 | 7.5 | 81 | 40 | 4400 |  | 
13 | CC(=O)/C=C/[C@H](CCc1ccccc1)NC(=O)[C@H](Cc1ccccc1)NC(=O)OCc1ccc([N+](=O)[O-])cc1 | 6050 | 4980 | 0.0016 | 780 | 24400 | 0.0017 | 0.074 | 737 | 2.2 | 7180 |  | 
14 | O=C(N[C@@H](Cc1ccccc1)C(=O)N[C@H](/C=C/S(=O)(=O)c1ccccc1)CCc1ccccc1)OCc1ccccc1 | 23700 | 18500 | 0.0014 | 7330 | 663 | 0.0033 | 5 | 4.4 | 290 | > 10000 |  | 
15 | COC(=O)/C=C/[C@H](CCc1ccccc1)NC(=O)[C@H](CC(C)C)NC(=O)OCc1ccc([N+](=O)[O-])cc1 |  |  | 0.0014 | 9630 | 152 | 0.0023 | 17 | 35 | 41 | 3970 |  | 
16 | CC(C)C[C@H](NC(=O)OCc1ccc([N+](=O)[O-])cc1)C(=O)N[C@H](/C=C/S(=O)(=O)c1ccccc1)CCc1ccccc1 |  |  | 0.005 | 1320 | 304 | 0.0043 | 14 | 22 | 250 | 2310 |  | 
17 | CCN(CC)CCCC(C)Nc1ccnc2cc(Cl)ccc12 (configuration not stated) [CHLOROQUINE] |  |  |  |  |  |  |  |  |  | 57 |  | 
